Assay outcomes (PubChem BioAssay)
CHO-K1 Ca ag: counter-screen for M1 agonists: effect in parental CHO-K1 cells. Fluo-8 calcium fluorescence; scaled to maximal ATP response, vehicle zero. 360,000 tested, 0.48% active. activation, % at 3 µM; in the data active = activation above about 15%;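 note: untransfected CHO-K1 host cells lacking M1 receptor as counterscreen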
CHO-K1 Ca PAM: counter-screen for M1 PAMs: effect in parental CHO-K1 cells | activation, % at 3 µM | 360,000 tested, 0.02% active | ATP EC20, Fluo-8 calcium fluorescence; 0% at ATP EC20, 100% at ATP max;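 active = activation above the run cutoff, the mean activation of all test compounds plus 3 SD, cut at about 40% in these data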;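 note: peak over basal fluorescence ratio in a 140 s read after ATP addition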
OX1R antag-1: OX1R (human) antagonism; O43613; OX1R-expressing cells, FRET antagonist read-out; inhibition, % at 6.6 µM; 330,000 tested, 1.8% active; AID 485270; in the data active = inhibition mostly above about 38%, no sharp cut-off; inactive = mostly below about 40%;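 note: 0% = agonist challenge alone and 100% = reference antagonist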
Target sequence (O43613 whole entry, looked up): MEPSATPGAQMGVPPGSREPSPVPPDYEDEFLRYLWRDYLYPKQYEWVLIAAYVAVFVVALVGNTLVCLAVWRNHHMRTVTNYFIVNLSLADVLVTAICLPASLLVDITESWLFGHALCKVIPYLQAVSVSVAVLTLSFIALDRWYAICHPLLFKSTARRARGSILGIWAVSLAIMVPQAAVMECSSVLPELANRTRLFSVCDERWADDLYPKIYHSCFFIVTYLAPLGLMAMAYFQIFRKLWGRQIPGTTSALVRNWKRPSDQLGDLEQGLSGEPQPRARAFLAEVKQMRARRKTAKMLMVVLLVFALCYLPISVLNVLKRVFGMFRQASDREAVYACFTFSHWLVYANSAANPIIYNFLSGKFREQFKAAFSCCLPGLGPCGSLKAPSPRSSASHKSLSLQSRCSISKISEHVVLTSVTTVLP
OX1R antag-2: blocks the human orexin 1 receptor; O43613; CHO/OX1R cells, Fluo-8 calcium fluorescence, orexin A; inhibition, % at 5 µM; 330,000 tested, 0.43% active; AID 434989;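 active = inhibition above its plate's threshold, mean inhibition of all tested compounds on the plate plus 3 SD, cut at about 37% in these data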;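 note: 0% = orexin A challenge wells and 100% = SB-334867-A antagonist wells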
CHO parental Ca: signal in parental CHO cells, OX1R antagonist counter-screen. AID 463079. 330,000 tested, 0.63% active. parental CHO-K1, ATP-induced calcium, Fluo-8 fluorescence. inhibition, % at 5.6 µM;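 active = inhibition above that plate's mean sample inhibition plus 3 SD, cut at about 26% in these data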;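 note: 0% = ATP-challenged DMSO wells and 100% = DMSO wells without ATP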
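Assay system – parental CHO cells · Reagent – ATP stimulus · Detection – intracellular calcium via Fluo-8 no-wash fluorescent dye · Evaluation – percent inhibition of ATP-evoked calcium rise, normalized to controls · Controls – ATP wells versus no-ATP DMSO wells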
CHO-K1 Ca antag: nonselective inhibitor or artifact in parental CHO-K1 cells; ATP-induced calcium, Fluo-8 fluorescence; inhibition, % at 3 µM; 360,000 tested, 0.6% active; AID 602250;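 active = inhibition above a per-plate cutoff, the plate's mean sample inhibition plus 3 SD, cut at about 24% in these data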;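 note: 0% = DMSO plus EC80 ATP and 100% = DMSO alone without ATP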
* marks the source's active call; other numbers are inactive results. Rows were chosen to be rich in hits. Some 2.9% of all compounds tested hit in one or more screens of this group.

`CNC(=O)c1c(NC(=O)CCS(=O)(=O)c2ccc(C)cc2)sc(C)c1C` gave CHO-K1 Ca ag 1, CHO-K1 Ca PAM 6, OX1R antag-1 21, OX1R antag-2 -28, CHO parental Ca -11 and CHO-K1 Ca antag -3.
For O=C(COC(=O)Cc1cccc(F)c1)NC(=O)NC1CCCCC1 the results were CHO-K1 Ca ag 0, CHO-K1 Ca PAM 13 and CHO-K1 Ca antag -5.
Screening O=C(N/N=C/c1ccc([N+](=O)[O-])o1)C1CCCC1 returned CHO-K1 Ca ag 0, CHO-K1 Ca PAM -12, OX1R antag-1 91*, OX1R antag-2 -16, CHO parental Ca 8 and CHO-K1 Ca antag -2.
Cc1cc(C(C)(C)C)oc1C(=O)N(CC(=O)NC1CCCC1)Cc1ccccc1Cl was read as CHO-K1 Ca ag 5, CHO-K1 Ca PAM 20, OX1R antag-1 89*, OX1R antag-2 105*, CHO parental Ca 25 and CHO-K1 Ca antag -1.
Screening N#C/C(=C/c1ccc(N2CCOCC2)o1)C(=O)NC1CCCCC1 returned CHO-K1 Ca ag 7, CHO-K1 Ca PAM 13, OX1R antag-1 12, OX1R antag-2 -13, CHO parental Ca -1 and CHO-K1 Ca antag -7.
CCc1ccc(S(=O)(=O)/N=C2\C=C(Nc3cccc(C(=O)O)c3)C(=O)c3ccccc32)cc1 was read as CHO-K1 Ca ag 1, CHO-K1 Ca PAM 12, OX1R antag-1 46*, OX1R antag-2 -13, CHO parental Ca -7 and CHO-K1 Ca antag -11.
`O=C(O)COc1ccc(/C=C/c2ccc3cccc([N+](=O)[O-])c3n2)cc1` gave CHO-K1 Ca ag 0, CHO-K1 Ca PAM -1, OX1R antag-1 20, OX1R antag-2 -17, CHO parental Ca -6 and CHO-K1 Ca antag -1.
CNc1cc(-c2cccc(OC)c2F)nc2ccnn12 was read as CHO-K1 Ca ag -1, CHO-K1 Ca PAM -16 and CHO-K1 Ca antag 15.
`CC(C)(C)c1ccc(OCc2ccc(C(=O)NCc3cccnc3)o2)cc1` gave CHO-K1 Ca ag 12, CHO-K1 Ca PAM 7, OX1R antag-1 8, OX1R antag-2 20, CHO parental Ca 37* and CHO-K1 Ca antag 8.
`CC(NC(=O)CSc1nnc(-c2cc3cc(Cl)ccc3o2)n1C)c1ccccc1` (centres undefined) gave CHO-K1 Ca ag 1, CHO-K1 Ca PAM -3, OX1R antag-1 54*, OX1R antag-2 -26, CHO parental Ca -13 and CHO-K1 Ca antag -14.
CC(=O)Nc1ccc(NC(=O)CCNC(=O)c2ccccc2Cl)cc1 was read as CHO-K1 Ca ag 1, CHO-K1 Ca PAM -28, OX1R antag-1 -6, OX1R antag-2 -20, CHO parental Ca -6 and CHO-K1 Ca antag 16.
Screening CC(C)CNC(=O)c1ccccc1NC(=O)c1ccccc1N(C)S(=O)(=O)c1ccccc1 returned CHO-K1 Ca ag 2, CHO-K1 Ca PAM 16, OX1R antag-1 69*, OX1R antag-2 -1, CHO parental Ca -25 and CHO-K1 Ca antag -9.
For Cc1cc(NC(=O)c2ccc(Cl)cc2)n(CCC#N)n1 the results were CHO-K1 Ca ag 16*, CHO-K1 Ca PAM 8, OX1R antag-1 5, OX1R antag-2 -6, CHO parental Ca -5 and CHO-K1 Ca antag 7.
For O=[N+]([O-])c1c(NCCCO)cc(N2CCCCCC2)c2nonc12 the results were CHO-K1 Ca ag 0, CHO-K1 Ca PAM 9, OX1R antag-1 37*, OX1R antag-2 -38, CHO parental Ca -15 and CHO-K1 Ca antag 3.
`CC(=O)Nc1ccc(NC(=O)CCNS(=O)(=O)c2cccc3nsnc23)cc1` gave CHO-K1 Ca ag 1, CHO-K1 Ca PAM 21, OX1R antag-1 95, OX1R antag-2 -18, CHO parental Ca -3 and CHO-K1 Ca antag -13.
Screening O=C1CC(N2CCN(C/C=C/c3ccccc3)CC2)C(=O)N1CCc1ccccc1 (centres undefined) returned CHO-K1 Ca ag 16*, CHO-K1 Ca PAM 0, OX1R antag-1 10, OX1R antag-2 -21, CHO parental Ca -16 and CHO-K1 Ca antag -2.
`O=c1cc(-c2ccccc2)c2cc(Cl)c(O)c(CN3CCOCC3)c2o1` gave CHO-K1 Ca ag 0, CHO-K1 Ca PAM -10, OX1R antag-1 65*, OX1R antag-2 -4, CHO parental Ca -4 and CHO-K1 Ca antag 0.
Screening CC(=O)/C(N=Nc1cccc(C(F)(F)F)c1)=C(\C)O returned CHO-K1 Ca ag 2, CHO-K1 Ca PAM 14, OX1R antag-1 8, OX1R antag-2 -16, CHO parental Ca -1 and CHO-K1 Ca antag 4.
Screening COc1ccccc1C(=O)NC(=O)CSc1nnc(C)s1 returned CHO-K1 Ca ag 0, CHO-K1 Ca PAM -4, OX1R antag-1 4, OX1R antag-2 6, CHO parental Ca 0 and CHO-K1 Ca antag 55*.
`COc1ccc(NC(=O)N(C)C[C@@H]2OCc3cn(nn3)CCCC(=O)N([C@H](C)CO)C[C@H]2C)cc1` gave CHO-K1 Ca ag 0, CHO-K1 Ca PAM -2 and CHO-K1 Ca antag -2.
For CCN(CC)c1ccc2cc(C=O)c(=O)oc2c1 the results were CHO-K1 Ca ag 26*, CHO-K1 Ca PAM -5, OX1R antag-1 116*, OX1R antag-2 38, CHO parental Ca 50* and CHO-K1 Ca antag 11.
Screening O=C(CN1C(=O)NC(c2ccccc2)(c2ccccc2)C1=O)NC1CCCCC1 returned CHO-K1 Ca ag 0, CHO-K1 Ca PAM 30, OX1R antag-1 2, OX1R antag-2 -13, CHO parental Ca -10 and CHO-K1 Ca antag 5.
Screening [O-][n+]1onc2c1CCc1nnccc1-2 returned CHO-K1 Ca ag 0, CHO-K1 Ca PAM 25, OX1R antag-1 19, OX1R antag-2 -7, CHO parental Ca -2 and CHO-K1 Ca antag -20.
Screening COc1cccc(-c2csc(NC(=O)Nc3ccccc3)n2)c1 returned CHO-K1 Ca ag 13, CHO-K1 Ca PAM -16, OX1R antag-1 74*, OX1R antag-2 45*, CHO parental Ca 32* and CHO-K1 Ca antag 1.
Screening Cc1ccc(C=Nc2cc([N+](=O)[O-])ccc2C)s1 returned CHO-K1 Ca ag 0, CHO-K1 Ca PAM -15, OX1R antag-1 17, OX1R antag-2 1, CHO parental Ca 0 and CHO-K1 Ca antag 24*.
Screening COc1cc(C(=O)NCC(=O)N/N=C(/C)c2ccc3c(c2)CCCC3)cc(OC)c1OC returned CHO-K1 Ca ag 0, CHO-K1 Ca PAM -12, OX1R antag-1 27, OX1R antag-2 -46, CHO parental Ca -13 and CHO-K1 Ca antag 27*.
COC(=O)c1sc(S(=O)(=O)NC(Cc2ccccc2)C(=O)O)c(C(=O)OC)c1C (centres undefined) was read as CHO-K1 Ca ag 0, CHO-K1 Ca PAM 13, OX1R antag-1 32*, OX1R antag-2 13, CHO parental Ca -5 and CHO-K1 Ca antag -12.
COc1ccc(OCCn2cc(/C(N)=N/O)c3ccccc32)cc1 was read as CHO-K1 Ca ag 2, CHO-K1 Ca PAM 13, OX1R antag-1 10, OX1R antag-2 -16, CHO parental Ca -16 and CHO-K1 Ca antag -14.
